The values that follow come from ChEMBL document CHEMBL1140160, “Evidence for the mechanism of action of the antifungal phytolaccoside B isolated from Phytolacca tetramera Hauman” (J Nat Prod, 2008).

In data set [1] the test system is Saccharomyces cerevisiae. The data set is described as follows: Effect on (1->3)-beta-D-glucan synthase-mediated [14C]-Glucose incorporation in Saccharomyces cerevisiae assessed as residual activity after 30 mins. A digest of the protocol:
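Membrane fraction (18000g pellet) from early-log S. cerevisiae MATa trp1 ura3 leu2 his3 pep4::HIS3 nuc1::LEU2 broken with glass beads; 15 µg protein in 40 µL; compound 20 µg/assay added in MeOH; [14C]-glucose incorporation into insoluble glucan; 30 min at 30 °C, stopped with 10% TCA; duplicates; papulacandin B as standard.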

The nature of data set [2]: Hemolytic effect in erythrocytes upto 120 mins by spectrophotometry. The data set is classed as ADME, cell-based. The following applies: erythrocyte, 2 h. In a few lines: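 Heparinized human red blood cells washed three times in isotonic PBS pH 7.0, made into a 4% suspension in sterile 5% glucose. Compound from DMSO stock diluted in 5% glucose to final 188 to 9 µM; incubated at 37 °C. Released haemoglobin read at 540 nm. LC100 is the lowest concentration giving complete lysis (clearing). DMSO alone served as the vehicle control.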

The test system of data set [3] is Aspergillus fumigatus. In words: Antifungal activity against Aspergillus fumigatus ATCC 26934 after 48 hrs by spectrophotometry. It counts as functional. To be noted: ATCC 26934, 48 h, read-out: MIC100.
The subject of data set [4] is Aspergillus niger. The data set is described as follows: Antifungal activity against Aspergillus niger ATCC 9029 after 48 hrs by spectrophotometry. It counts as functional. The following applies: ATCC 9029, 48 h.
Data set [5] has as its system Candida albicans. In words: Antifungal activity against Candida albicans ATCC 10231 after 48 hrs by spectrophotometry. The data set is classed as functional. The following applies: ATCC 10231, 48 h; for MIC: read-out: MIC100.
Data set [6] deals with Cryptococcus neoformans. The data set is described as follows: Antifungal activity against Cryptococcus neoformans ATCC 32264 after 48 hrs by spectrophotometry. It counts as functional. The following applies: ATCC 32264, 48 h; for MIC: read-out: MIC100.
The subject of data set [7] is Saccharomyces cerevisiae. The data set is described as follows: Antifungal activity against Saccharomyces cerevisiae ATCC 9763 after 48 hrs by sorbitol protection assay by spectrophotometry. The data set is classed as functional. To be noted: ATCC 9763, 48 h; for MIC: read-out: MIC100. In a few lines: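 S. cerevisiae ATCC 9763 by the standard broth microdilution procedure, run on duplicate plates of 2-fold dilutions, one plate with 0.8 M sorbitol added to every well as osmotic support; MICs read at 2 and 7 days.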

Data set [8] has as its system Neurospora crassa. In words: Antifungal activity against Neurospora crassa ATCC 9279 after 48 hrs by spectrophotometry. It counts as functional. The following applies: ATCC 9279, 48 h, read-out: MIC100.
For data set [9], the system named is Aspergillus flavus. The data set is described as follows: Antifungal activity against Aspergillus flavus ATCC 9170 after 48 hrs by spectrophotometry. The data set is classed as functional. To be noted: ATCC 9170, 48 h, read-out: MIC100.
The subject of data set [10] is Saccharomyces cerevisiae. The data set is described as follows: Antifungal activity against Saccharomyces cerevisiae assessed as increase in cellular leakage at 74 uM relative to sodium dodecyl sulphate at 6-48 hrs using spectrophotometry. The data set is classed as functional. In a few lines:
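S. cerevisiae ATCC 9763 grown with shaking at 30 °C to early stationary phase, washed twice, diluted to (3-5) × 10^7 cells/mL in cold MOPS buffer pH 6.0; compound at final 74 µM; 2% SDS set as 100% leakage; incubated at 30 °C and sampled at 6, 12, 24 and 48 h; supernatant absorbance at 260 nm; means of at least two independent assays; Student's test.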

Data set [11] has as its target T1, Chitin synthase 1 (Saccharomyces cerevisiae S288c) (UniProt P08004).
T1 sequence (whole entry): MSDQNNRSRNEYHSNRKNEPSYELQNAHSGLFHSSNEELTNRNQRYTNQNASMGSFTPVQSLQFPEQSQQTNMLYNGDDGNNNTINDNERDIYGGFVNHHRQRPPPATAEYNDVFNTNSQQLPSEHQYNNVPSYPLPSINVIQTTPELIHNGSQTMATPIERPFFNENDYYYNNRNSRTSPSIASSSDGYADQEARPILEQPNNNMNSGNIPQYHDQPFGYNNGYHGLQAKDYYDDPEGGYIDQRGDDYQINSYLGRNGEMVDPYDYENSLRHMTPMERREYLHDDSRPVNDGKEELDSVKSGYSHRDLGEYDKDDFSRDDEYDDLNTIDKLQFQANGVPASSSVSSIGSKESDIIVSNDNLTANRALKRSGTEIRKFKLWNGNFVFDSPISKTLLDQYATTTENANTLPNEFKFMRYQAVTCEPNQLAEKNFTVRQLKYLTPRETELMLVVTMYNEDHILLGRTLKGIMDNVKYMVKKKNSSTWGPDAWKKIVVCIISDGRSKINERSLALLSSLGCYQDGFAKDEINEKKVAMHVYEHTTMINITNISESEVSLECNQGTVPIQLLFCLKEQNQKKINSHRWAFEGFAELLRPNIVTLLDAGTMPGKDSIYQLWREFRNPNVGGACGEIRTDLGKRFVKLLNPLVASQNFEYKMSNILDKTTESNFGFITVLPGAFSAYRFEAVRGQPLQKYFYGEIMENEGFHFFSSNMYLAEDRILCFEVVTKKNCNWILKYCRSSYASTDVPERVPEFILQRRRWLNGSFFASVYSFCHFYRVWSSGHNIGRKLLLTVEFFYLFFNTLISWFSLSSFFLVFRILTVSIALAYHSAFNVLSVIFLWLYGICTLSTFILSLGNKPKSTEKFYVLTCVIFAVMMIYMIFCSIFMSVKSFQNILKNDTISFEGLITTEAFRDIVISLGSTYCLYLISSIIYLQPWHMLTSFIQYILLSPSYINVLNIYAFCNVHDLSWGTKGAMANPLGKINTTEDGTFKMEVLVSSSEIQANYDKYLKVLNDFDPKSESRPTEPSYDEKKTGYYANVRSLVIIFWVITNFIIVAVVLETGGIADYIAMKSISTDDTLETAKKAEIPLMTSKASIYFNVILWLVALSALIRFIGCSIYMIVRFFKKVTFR
In words: Effect on chitin synthase 1-mediated incorporation of [14C]N-Acetylglucosamine in Saccharomyces cerevisiae assessed as residual activity after 90 mins in presence of trypsin. In a few lines: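 Same S. cerevisiae membrane fraction, 30 µg protein in 50 µL; compound 20 µg/assay in MeOH; zymogen activated by trypsin (2 µL of 0.25 µg/µL, 15 min, 30 °C) then stopped with trypsin inhibitor; [14C]-N-acetylglucosamine incorporation into chitin over 90 min at 30 °C, stopped with 10% TCA; duplicates; nikkomycin Z as reference.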

Data set [12] addresses Chitin synthase 1 (Neurospora crassa OR74A) (UniProt P29070). In words: Enhancement of chitin synthase 1 activity in Neurospora crassa assessed as increase in cell wall thickness at 37 uM by transmission electron microscopy.
The subject of data set [13] is Saccharomyces cerevisiae. In words: Antifungal activity against Saccharomyces cerevisiae assessed as binding to membrane ergosterol in presence of exogenous ergosterol. The data set is classed as functional, organism-based.
Data set [14] concerns the target T1, Chitin synthase 1 (Saccharomyces cerevisiae S288c). The data set is described as follows: Effect on chitin synthase 1-mediated incorporation of [14C]N-acetylglucosamine in Saccharomyces cerevisiae assessed as residual activity after 90 mins.
For data set [15] the target is unchanged. In words: Enhancement of chitin synthase 1 activity in Saccharomyces cerevisiae assessed as increase in amount of cell wall chitin at 100 mg by Reissig method. In a few lines: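 Untreated and 37 µM-treated S. cerevisiae cells (100 mg each) extracted with 6% KOH for 90 min, digested with chitinase and glusulase; N-acetylglucosamine measured by the Reissig reaction (potassium tetraborate, boiling 3 min, DMAB 20 min at 36-38 °C), absorbance at 585 nm; NAG as standard.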

The target of data set [16] is Chitin synthase 1 (Neurospora crassa OR74A) (UniProt P29070). The data set is described as follows: Enhancement of chitin synthase 1 activity in Neurospora crassa assessed as increase in amount of cell wall chitin at 37 uM by calcofluor staining. In a few lines: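 Exponentially growing N. crassa ATCC 9279 hyphae in YEPD liquid medium, untreated or exposed to 37 µM, washed and stained with Calcofluor white (20 µM final, 5 min, rt), washed; chitin visualised as bluish fluorescence under UV by fluorescence microscopy, 400×, same exposure times.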

Data set [17] deals with Neurospora crassa. In words: Antifungal activity against Neurospora crassa assessed as increase in thickness of hyphae relative to control at 37 uM. The data set is classed as functional, organism-based. A digest of the protocol: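 N. crassa ATCC 9279, 1 × 10^5 spores/mL, grown 24 h at 28 °C with shaking (145 rpm) in YEPD with or without 37 µM. Mycelium fixed in 4% glutaraldehyde in 0.1 M cacodylate, OsO4 and KMnO4 treated, acetone-dehydrated, Spurr-embedded; ultrathin sections stained with uranyl acetate and Reynolds solution; wall thickness measured by transmission electron microscopy.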

The target of data set [18] is T1, Chitin synthase 1 (Saccharomyces cerevisiae S288c). In words: Enhancement of chitin synthase 1 activity in Saccharomyces cerevisiae assessed as increase in amount of cell wall chitin at 37 uM by calcofluor staining. A digest of the protocol: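 Exponentially growing S. cerevisiae ATCC 9763 in YEPD, untreated or exposed to 37 µM, washed and stained with Calcofluor white (20 µM final, 5 min, rt); fluorescence around mother and daughter cell surfaces examined by UV fluorescence microscopy, 400×, same exposure times.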

SMILES strings stand for the structures. Converted amounts (≈) assume the structure as drawn. The source made the active and inactive calls. No cut-off for these calls is given here. A value given as a limit tells only on which side of the number the result lay.

A word on the MFC: it is the lowest tested concentration that kills the fungus rather than only halting it. Usually MIC50 stands for the lowest concentration that inhibits either 50% of growth or 50% of the strains tested, depending on the study. Higher therefore signals lower susceptibility. In general, MIC80 refers to the lowest concentration that inhibits either 80% of growth or 80% of the strains tested, depending on the study. A lower MIC80 goes with greater potency.

Chain of Chitin synthase 1 (Neurospora crassa OR74A) (P29070 whole entry): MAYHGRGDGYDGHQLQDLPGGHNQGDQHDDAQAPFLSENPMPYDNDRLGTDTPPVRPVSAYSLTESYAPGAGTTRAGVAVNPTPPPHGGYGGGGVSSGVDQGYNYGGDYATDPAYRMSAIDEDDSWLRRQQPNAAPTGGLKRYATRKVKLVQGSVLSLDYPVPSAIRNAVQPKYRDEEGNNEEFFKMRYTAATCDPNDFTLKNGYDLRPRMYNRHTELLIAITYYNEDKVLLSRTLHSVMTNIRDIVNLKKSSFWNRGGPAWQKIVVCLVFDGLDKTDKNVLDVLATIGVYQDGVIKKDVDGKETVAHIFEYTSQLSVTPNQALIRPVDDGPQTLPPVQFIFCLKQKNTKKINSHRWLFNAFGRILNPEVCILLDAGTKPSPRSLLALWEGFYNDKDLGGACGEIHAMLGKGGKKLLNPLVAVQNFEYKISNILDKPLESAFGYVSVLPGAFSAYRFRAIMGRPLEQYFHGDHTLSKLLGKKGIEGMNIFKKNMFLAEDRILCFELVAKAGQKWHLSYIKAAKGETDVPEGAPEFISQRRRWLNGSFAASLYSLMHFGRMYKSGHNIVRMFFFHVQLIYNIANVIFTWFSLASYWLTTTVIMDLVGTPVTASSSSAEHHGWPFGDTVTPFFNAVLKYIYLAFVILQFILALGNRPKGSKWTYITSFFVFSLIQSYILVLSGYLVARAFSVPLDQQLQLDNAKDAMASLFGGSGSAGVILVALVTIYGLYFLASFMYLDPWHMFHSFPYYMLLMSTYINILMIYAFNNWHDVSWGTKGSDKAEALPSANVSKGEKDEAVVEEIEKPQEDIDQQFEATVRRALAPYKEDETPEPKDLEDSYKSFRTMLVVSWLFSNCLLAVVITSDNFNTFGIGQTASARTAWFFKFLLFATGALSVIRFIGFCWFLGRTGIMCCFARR

Regarding `CCC(O)/C=C/C=C/C=C/C(=O)OC[C@H]1O[C@@H](O[C@H]2[C@H](OC(=O)/C=C/C=C/CC(O)/C(C)=C/C=C/CCC(C)CC)[C@@H](O)[C@@]3(OCc4cc(O)cc(O)c43)O[C@@H]2CO)[C@H](O)[C@@H](O)[C@H]1O` (stereo partly drawn), in [1], the Activity was determined as 5%.

The molecule `C[C@@H]1[C@H](O)[C@@H](C)/C=C/C=C/C=C/C=C/C=C/C=C/C=C/[C@H](O[C@@H]2O[C@H](C)[C@@H](O)[C@H](N)[C@@H]2O)C[C@@H]2O[C@](O)(C[C@@H](O)C[C@@H](O)[C@H](O)CC[C@@H](O)C[C@@H](O)CC(=O)O[C@H]1C)C[C@H](O)[C@H]2C(=O)O` [AMPHOTERICIN B] yielded an LC100 in [2] of 13.5 µM. Further, the MIC came to 0.5 µM (≈ 0.462 µg/mL) in data set [3]; 0.5 µM (≈ 0.462 µg/mL) in data set [4] (read-out: MIC100); 0.84 µM (≈ 0.776 µg/mL) in [5]; 0.27 µM (≈ 0.25 µg/mL) in [6]; 1.62 µM (≈ 1.5 µg/mL) in data set [7]; 1 µM (≈ 0.924 µg/mL) in data set [8]. The MIC in data set [9] came to 0.5 µM (≈ 0.462 µg/mL).

For the molecule `CC(=O)N1CCN(c2ccc(OCC3COC(Cn4ccnc4)(c4ccc(Cl)cc4Cl)O3)cc2)CC1` (stereo not drawn) [KETOCONAZOLE], the MIC in [3] is 0.13 µM (≈ 0.0691 µg/mL); in [4] (read-out: MIC100) it was 0.25 µM (≈ 0.133 µg/mL); in [5] it was 1 µM (≈ 0.531 µg/mL); in data set [6], 0.5 µM (≈ 0.266 µg/mL); in data set [7] it was 1 µM (≈ 0.531 µg/mL); in data set [8], 2 µM (≈ 1.06 µg/mL). Besides, the MIC in data set [9] was 0.5 µM (≈ 0.266 µg/mL).

With `COC(=O)[C@@]1(C)CC[C@]2(C(=O)O)CC[C@]3(C)C(=CC[C@@H]4[C@@]5(C)C[C@H](O)[C@H](O[C@@H]6OC[C@@H](O)[C@H](O)[C@H]6O)[C@@](C)(CO)[C@@H]5CC[C@]43C)[C@@H]2C1` [PHYTOLACCOSIDE B], the Activity in data set [10] stood at 17%; in [11], 166%; in [12], 400 nm; in data set [14], 190%; in [15] it was 23%; in [1], 93.4%. The molecule further displayed an LC100 in data set [2] of more than 188 µM. Also, the MIC in data set [3] came to 188 µM (≈ 125 µg/mL); in [4] (read-out: MIC), 188 µM (≈ 125 µg/mL); in [5], 74 µM (≈ 49.2 µg/mL); in data set [6], 112 µM (≈ 74.5 µg/mL); in data set [7], 74 µM (≈ 49.2 µg/mL); in data set [8], 74 µM (≈ 49.2 µg/mL). Besides, the MIC in [9] worked out at 74 µM (≈ 49.2 µg/mL). Moreover, the minimum fungicidal concentration (MFC) stood at 150 µM (≈ 99.7 µg/mL) in data set [5], 112 µM (≈ 74.5 µg/mL) in [6] and 150 µM (≈ 99.7 µg/mL) in [7]. The MIC50 came out at 74 µM (≈ 49.2 µg/mL) in data set [5], 9 µM (≈ 5.98 µg/mL) in [6] and 18 µM (≈ 12 µg/mL) in data set [7]. Further, the figures for the MIC80 in data set [5], in data set [6] and in data set [7] were 74 µM (≈ 49.2 µg/mL), 74 µM (≈ 49.2 µg/mL) and 37 µM (≈ 24.6 µg/mL), respectively. Besides, in data set [13], the outcome was inactive. For the same molecule, the result in [16], in data set [17] and in data set [18] was Active.
